≈ marks a conversion by molar mass, not a printed value.
What was measured:
Fusarium graminearum [1] = test: Fungicidal activity against Fusarium graminearum assessed as mycelial growth inhibition in potato dextrose agar at 50 ug/mL at 24 +/- 0.5 degC; format: functional
Outline: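 Single-concentration screen against G. zeae by mycelium growth rate test. Compound in acetone was mixed into PDA at 50 μg/mL, fungus cakes were placed on the plates and grown at 24 ± 0.5 °C, with an acetone blank and three replicates. Percent inhibition was recorded.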

Botrytis cinerea = test: Fungicidal activity against Botryotinia fuckeliana assessed as mycelial growth inhibition in potato dextrose agar at 24 +/- 0.5 degC; format: functional, organism-based
Outline: (§1)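 Mycelium growth rate test. Compounds in acetone were mixed into PDA at 100, 50, 25, 12.5 and 6.25 μg/mL, fungus cakes were placed on the plates and grown at 24 ± 0.5 °C, with an acetone blank and three replicates. Inhibition rates were measured, and EC50 and EC90 were estimated by logit analysis.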

Fusarium graminearum [2] = test: Fungicidal activity against Fusarium graminearum assessed as mycelial growth inhibition in potato dextrose agar at 24 +/- 0.5 degC; format: functional, organism-based; outline: as §1
Verticillium dahliae = test: Fungicidal activity against Verticillium dahliae assessed as mycelial growth inhibition in potato dextrose agar at 24 +/- 0.5 degC; format: functional, organism-based; outline: as §1
Rhizoctonia solani = test: Fungicidal activity against Rhizoctonia solani assessed as mycelial growth inhibition in potato dextrose agar at 24 +/- 0.5 degC; format: functional, organism-based; outline: as §1
[3] = test system: Fusarium oxysporum f. sp. vasinfectum; test: Fungicidal activity against Fusarium oxysporum f. sp. vasinfectum assessed as mycelial growth inhibition in potato dextrose agar at 24 +/- 0.5 degC; format: functional, organism-based; outline: as §1
[4] = test system: Colletotrichum orbiculare; test: Fungicidal activity against Colletotrichum orbiculare assessed as mycelial growth inhibition in potato dextrose agar at 24 +/- 0.5 degC; format: functional, organism-based; outline: as §1
Pythium aphanidermatum = test: Fungicidal activity against Pythium aphanidermatum assessed as mycelial growth inhibition in potato dextrose agar at 24 +/- 0.5 degC; format: functional, organism-based; outline: as §1

SMILES: CC(C)c1cc(C(C)C)nc(NC(=O)NS(=O)(=O)C2CCCCCCCCCCC2=O)n1 (stereo not drawn)
- inhibition at 50 µg/mL (Fusarium graminearum [1]): 55.6%

SMILES: O=C(Nc1ccc(Cl)cc1)NS(=O)(=O)C1CCCCC1=O (stereo not drawn)
- inhibition at 50 µg/mL (Fusarium graminearum [1]): 18.1%

SMILES: O=C(Nc1ccc(Cl)c(Cl)c1)NS(=O)(=O)C1CCCCCC1=O (stereo not drawn)
- inhibition at 50 µg/mL (Fusarium graminearum [1]): 18.1%

SMILES: CCc1cc(CC)nc(NC(=O)NS(=O)(=O)C2CCCCCCCCCCC2=O)n1 (stereo not drawn)
- inhibition at 50 µg/mL (Fusarium graminearum [1]): 55.6%

SMILES: COc1cc(OC)nc(NC(=O)NS(=O)(=O)C2CCCCCCCCCCC2=O)n1 (stereo not drawn)
- inhibition at 50 µg/mL (Fusarium graminearum [1]): 26.5%

SMILES: O=C(Nc1ccc(F)cc1)NS(=O)(=O)C1CCCCCCCCCCC1=O (stereo not drawn)
- inhibition at 50 µg/mL (Fusarium graminearum [1]): 18.1%

SMILES: O=C(Nc1cc(Cl)ccc1Cl)NS(=O)(=O)C1CCCCCCCCCCC1=O (stereo not drawn)
- EC50 (Botrytis cinerea): 7.8 µg/mL (≈ 17.4 µM)
- EC90 (Botrytis cinerea): 33.8 µg/mL (≈ 75.1 µM)
- inhibition at 50 µg/mL (Fusarium graminearum [1]): 81.6%
- EC50 (Fusarium graminearum [2]): 31.5 µg/mL (≈ 70 µM)
- EC90 (Fusarium graminearum [2]): 169 µg/mL (≈ 377 µM)
- EC50 (Verticillium dahliae): 22 µg/mL (≈ 49 µM)
- EC90 (Verticillium dahliae): 142 µg/mL (≈ 316 µM)
- EC50 (Rhizoctonia solani): 38.9 µg/mL (≈ 86.6 µM)
- EC90 (Rhizoctonia solani): 106 µg/mL (≈ 235 µM)
- EC50 [3]: 19.5 µg/mL (≈ 43.5 µM)
- EC90 [3]: 53.8 µg/mL (≈ 120 µM)
- EC50 [4]: 13.5 µg/mL (≈ 30.1 µM)
- EC90 [4]: 64.3 µg/mL (≈ 143 µM)
- EC50 (Pythium aphanidermatum): 16.7 µg/mL (≈ 37.1 µM)
- EC90 (Pythium aphanidermatum): 49.9 µg/mL (≈ 111 µM)

SMILES: COc1ccc(NC(=O)NS(=O)(=O)C2CCCCCCCCCCC2=O)cc1 (stereo not drawn)
- inhibition at 50 µg/mL (Fusarium graminearum [1]): 18.1%

SMILES: CC12CC1(C)C(=O)N(c1cc(Cl)cc(Cl)c1)C2=O (stereo not drawn) [PROCYMIDONE]
- EC90 (Botrytis cinerea): 5.75 µg/mL (≈ 20.2 µM)

SMILES: Cc1cccc(NC(=O)NS(=O)(=O)C2CCCCCCCCCCC2=O)c1 (stereo not drawn)
- inhibition at 50 µg/mL (Fusarium graminearum [1]): 34.5%

SMILES: O=C1CCCCCCCCCCC1S(=O)(=O)Nc1ccc(Cl)cc1 (stereo not drawn)
- EC50 (Botrytis cinerea): 7.62 µg/mL (≈ 20.5 µM)
- EC90 (Botrytis cinerea): 39 µg/mL (≈ 105 µM)
- inhibition at 50 µg/mL (Fusarium graminearum [1]): 72.6%
- EC50 (Fusarium graminearum [2]): 30 µg/mL (≈ 80.8 µM)
- EC90 (Fusarium graminearum [2]): 414 µg/mL (≈ 1110 µM)
- EC50 (Verticillium dahliae): 10.2 µg/mL (≈ 27.5 µM)
- EC90 (Verticillium dahliae): 55.3 µg/mL (≈ 149 µM)
- EC50 (Rhizoctonia solani): 6.82 µg/mL (≈ 18.3 µM)
- EC90 (Rhizoctonia solani): 57 µg/mL (≈ 153 µM)
- EC50 [3]: 24.6 µg/mL (≈ 66.1 µM)
- EC90 [3]: 293 µg/mL (≈ 788 µM)
- EC50 [4]: 13.8 µg/mL (≈ 37 µM)
- EC90 [4]: 54.8 µg/mL (≈ 147 µM)
- EC50 (Pythium aphanidermatum): 17.6 µg/mL (≈ 47.3 µM)
- EC90 (Pythium aphanidermatum): 59.6 µg/mL (≈ 160 µM)

SMILES: Cc1ccc(NC(=O)NS(=O)(=O)C2CCCCCC2=O)cc1 (stereo not drawn)
- inhibition at 50 µg/mL (Fusarium graminearum [1]): 18.1%

SMILES: Cc1cc(C)nc(NC(=O)NS(=O)(=O)C2CCCCCCCCCCC2=O)n1 (stereo not drawn)
- inhibition at 50 µg/mL (Fusarium graminearum [1]): 18.1%

SMILES: O=C(Nc1ccccc1Cl)NS(=O)(=O)C1CCCCCCCCCCC1=O (stereo not drawn)
- inhibition at 50 µg/mL (Fusarium graminearum [1]): 49%

SMILES: COc1cc(OC)nc(NC(=O)NS(=O)(=O)C2CCCCCC2=O)n1 (stereo not drawn)
- inhibition at 50 µg/mL (Fusarium graminearum [1]): 18.1%

SMILES: CCCc1cc(CCC)nc(NC(=O)NS(=O)(=O)C2CCCCCCCCCCC2=O)n1 (stereo not drawn)
- inhibition at 50 µg/mL (Fusarium graminearum [1]): 34.5%

SMILES: Cc1ccc(NC(=O)NS(=O)(=O)C2CCCCCCCCCCC2=O)cc1 (stereo not drawn)
- inhibition at 50 µg/mL (Fusarium graminearum [1]): 34.5%

SMILES: O=C(Nc1ccc(Cl)cc1)NS(=O)(=O)C1CCCCCCCCCCC1=O (stereo not drawn)
- inhibition at 50 µg/mL (Fusarium graminearum [1]): 49%

SMILES: O=C(Nc1ccc(Cl)c(Cl)c1)NS(=O)(=O)C1CCCCCCCCCCC1=O (stereo not drawn)
- inhibition at 50 µg/mL (Fusarium graminearum [1]): 55.6%

SMILES: Cc1ccc(NC(=O)NS(=O)(=O)C2CCCCCCCCCCC2=O)cc1C (stereo not drawn)
- EC50 (Botrytis cinerea): 9.57 µg/mL (≈ 23.4 µM)
- EC90 (Botrytis cinerea): 35.9 µg/mL (≈ 87.8 µM)
- inhibition at 50 µg/mL (Fusarium graminearum [1]): 77.3%
- EC50 (Fusarium graminearum [2]): 39 µg/mL (≈ 95.5 µM)
- EC90 (Fusarium graminearum [2]): 176 µg/mL (≈ 431 µM)
- EC50 (Verticillium dahliae): 33.7 µg/mL (≈ 82.5 µM)
- EC90 (Verticillium dahliae): 484 µg/mL (≈ 1180 µM)
- EC50 (Rhizoctonia solani): 112 µg/mL (≈ 274 µM)
- EC90 (Rhizoctonia solani): 556 µg/mL (≈ 1360 µM)
- EC50 [3]: 24 µg/mL (≈ 58.8 µM)
- EC90 [3]: 98 µg/mL (≈ 240 µM)
- EC50 [4]: 30.4 µg/mL (≈ 74.5 µM)
- EC90 [4]: 105 µg/mL (≈ 256 µM)
- EC50 (Pythium aphanidermatum): 33.5 µg/mL (≈ 82.1 µM)
- EC90 (Pythium aphanidermatum): 124 µg/mL (≈ 303 µM)

SMILES: Cc1ccnc(NC(=O)NS(=O)(=O)C2CCCCCCCCCCC2=O)n1 (stereo not drawn)
- inhibition at 50 µg/mL (Fusarium graminearum [1]): 18.1%

SMILES: O=C(Nc1cc(Cl)ccc1Cl)NS(=O)(=O)C1CCCCC1=O (stereo not drawn)
- inhibition at 50 µg/mL (Fusarium graminearum [1]): 26.5%

SMILES: Cc1ccc(NC(=O)NS(=O)(=O)C2CCCCCC2=O)c(C)c1 (stereo not drawn)
- inhibition at 50 µg/mL (Fusarium graminearum [1]): 9.3%

SMILES: COc1cc(OC)nc(NC(=O)NS(=O)(=O)C2CCCCC2=O)n1 (stereo not drawn)
- inhibition at 50 µg/mL (Fusarium graminearum [1]): 18.1%

SMILES: O=C(Nc1ccc(Cl)c(Cl)c1)NS(=O)(=O)C1CCCCC1=O (stereo not drawn)
- inhibition at 50 µg/mL (Fusarium graminearum [1]): 18.1%

SMILES: CC(=O)c1ccc(NC(=O)NS(=O)(=O)C2CCCCCCCCCCC2=O)cc1 (stereo not drawn)
- inhibition at 50 µg/mL (Fusarium graminearum [1]): 9.3%

SMILES: COC(=O)Nc1nc2ccccc2[nH]1 [CARBENDAZIM]
- EC50 (Fusarium graminearum [2]): 1.95 µg/mL (≈ 10.2 µM)
- EC90 (Fusarium graminearum [2]): 4.46 µg/mL (≈ 23.3 µM)
- EC50 (Verticillium dahliae): 18.2 µg/mL (≈ 95.2 µM)
- EC90 (Verticillium dahliae): 93.3 µg/mL (≈ 488 µM)
- EC50 (Rhizoctonia solani): 1.41 µg/mL (≈ 7.37 µM)
- EC90 (Rhizoctonia solani): 2.82 µg/mL (≈ 14.7 µM)
- EC50 [3]: 0.54 µg/mL (≈ 2.82 µM)
- EC90 [3]: 2.98 µg/mL (≈ 15.6 µM)
- EC50 [4]: 39.8 µg/mL (≈ 208 µM)
- EC90 [4]: 200 µg/mL (≈ 1040 µM)
- EC50 (Pythium aphanidermatum): 20.4 µg/mL (≈ 107 µM)
- EC90 (Pythium aphanidermatum): 75.9 µg/mL (≈ 397 µM)

SMILES: O=C(Nc1cc(Cl)ccc1Cl)NS(=O)(=O)C1CCCCCC1=O (stereo not drawn)
- inhibition at 50 µg/mL (Fusarium graminearum [1]): 18.1%

SMILES: O=C(Nc1ccc(Cl)cc1)NS(=O)(=O)C1CCCCCC1=O (stereo not drawn)
- inhibition at 50 µg/mL (Fusarium graminearum [1]): 18.1%

SMILES: O=C(NC1CCCCCCCCCCC(=O)OCCC1)NS(=O)(=O)C1CCCCCCCCCCC1=O (stereo not drawn)
- inhibition at 50 µg/mL (Fusarium graminearum [1]): 26.1%

SMILES: O=C(Nc1cccc([N+](=O)[O-])c1)NS(=O)(=O)C1CCCCCCCCCCC1=O (stereo not drawn)
- inhibition at 50 µg/mL (Fusarium graminearum [1]): 18.1%

SMILES: Cc1ccc(NC(=O)NS(=O)(=O)C2CCCCC2=O)cc1 (stereo not drawn)
- inhibition at 50 µg/mL (Fusarium graminearum [1]): 18.1%

SMILES: COc1cc(Cl)nc(NC(=O)NS(=O)(=O)C2CCCCCCCCCCC2=O)n1 (stereo not drawn)
- inhibition at 50 µg/mL (Fusarium graminearum [1]): 34.5%

SMILES: O=C(Nc1cccc(Cl)c1)NS(=O)(=O)C1CCCCCCCCCCC1=O (stereo not drawn)
- inhibition at 50 µg/mL (Fusarium graminearum [1]): 42%

SMILES: Cc1ccc(NC(=O)NS(=O)(=O)C2CCCCC2=O)c(C)c1 (stereo not drawn)
- inhibition at 50 µg/mL (Fusarium graminearum [1]): 26.5%

— ChEMBL document CHEMBL3046938, “Synthesis and fungicidal activity of novel 2-oxocycloalkylsulfonylureas” (J Agric Food Chem, 2005)
